{"source": "ChEMBL document CHEMBL2434958", "about": "“Identification of a novel series of orexin receptor antagonists with a distinct effect on sleep architecture for the treatment of insomnia” (J Med Chem, 2013)", "key": {"[1]": {"test_system": "Mus musculus", "assay": "Induction of sleep in C57BL/6 mouse assessed as increase in total sleep time at 50 mg/kg, po measured during first 4 hrs by EEG/EMG analysis relative to vehicle-treated control"}, "[2]": {"test_system": "Brain", "assay": "Fraction unbound in C57BL/6 mouse brain at 50 mg/kg, po after 1 hr by LC-MS/MS analysis", "assay_type": "ADME, organism-based", "parameters": "dose 50 mg/kg, route oral", "conditions": "in vivo", "summary_of_the_method": "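Unbound fraction assessed in mouse brain homogenate by a slightly adapted literature method, measured separately from the dosed animals. Free brain level obtained by multiplying fraction unbound by brain concentration from the 50 mg/kg po satellite group at 60 min. Mean ± SD, n = 3.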"}, "[3]": {"target": "T1, Orexin receptor type 2 (Mus musculus, UniProt P58308)", "T1 sequence (P58308 whole entry)": "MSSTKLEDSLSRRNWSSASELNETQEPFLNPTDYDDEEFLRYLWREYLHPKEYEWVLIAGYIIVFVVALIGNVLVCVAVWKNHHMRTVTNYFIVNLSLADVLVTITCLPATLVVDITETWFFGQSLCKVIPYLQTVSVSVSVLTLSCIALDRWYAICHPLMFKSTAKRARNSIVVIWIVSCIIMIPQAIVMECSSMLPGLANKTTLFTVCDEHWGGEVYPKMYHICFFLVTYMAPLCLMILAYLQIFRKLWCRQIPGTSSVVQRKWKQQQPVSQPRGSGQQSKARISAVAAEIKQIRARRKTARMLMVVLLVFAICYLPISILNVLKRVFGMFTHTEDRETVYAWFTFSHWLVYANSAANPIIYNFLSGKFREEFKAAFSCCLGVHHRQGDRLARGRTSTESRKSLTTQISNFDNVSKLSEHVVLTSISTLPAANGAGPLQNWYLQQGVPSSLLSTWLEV", "assay": "Antagonist activity at mouse OX2 receptor expressed in HEK cells assessed as inhibition of orexin A-induced Ca2+ accumulation after 1 hr by Fluo-4-AM staining-based FLIPR assay", "assay_type": "functional, cell-based, HEK293"}, "[4]": {"test_system": "Mus musculus", "assay": "Induction of sleep in C57BL/6 mouse assessed as increase in rapid eye movement at 50 mg/kg, po measured during 4 hrs by EEG/EMG analysis relative to vehicle-treated control", "assay_type": "functional, organism-based", "parameters": "dose 50 mg/kg", "summary_of_the_method": "(§1)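 Male C57Bl/6 mice with implanted cortical EEG screw electrodes and EMG, recovered 2 weeks, 12 h/12 h light/dark cycle. Crossover: vehicle (0.5% methylcellulose, 10 mL/kg po) on day 2, compound po on day 3, each given 5–15 min before lights-off. 23 h recordings; EEG filtered 0.3–30 Hz, EMG 5–30 Hz; 10 s epochs scored as wake, NREM or REM from EEG/EMG and infrared motility.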"}, "[5]": {"test_system": "Mus musculus", "assay": "Induction of sleep in C57BL/6 mouse assessed as increase in non-rapid eye movement at 50 mg/kg, po measured during 4 hrs by EEG/EMG analysis relative to vehicle-treated control", "assay_type": "functional, organism-based", "parameters": "dose 50 mg/kg", "summary_of_the_method": "as §1"}, "[6]": {"target": "T2, Orexin/Hypocretin receptor type 1 (Mus musculus, UniProt P58307)", "T2 sequence (P58307 whole entry)": "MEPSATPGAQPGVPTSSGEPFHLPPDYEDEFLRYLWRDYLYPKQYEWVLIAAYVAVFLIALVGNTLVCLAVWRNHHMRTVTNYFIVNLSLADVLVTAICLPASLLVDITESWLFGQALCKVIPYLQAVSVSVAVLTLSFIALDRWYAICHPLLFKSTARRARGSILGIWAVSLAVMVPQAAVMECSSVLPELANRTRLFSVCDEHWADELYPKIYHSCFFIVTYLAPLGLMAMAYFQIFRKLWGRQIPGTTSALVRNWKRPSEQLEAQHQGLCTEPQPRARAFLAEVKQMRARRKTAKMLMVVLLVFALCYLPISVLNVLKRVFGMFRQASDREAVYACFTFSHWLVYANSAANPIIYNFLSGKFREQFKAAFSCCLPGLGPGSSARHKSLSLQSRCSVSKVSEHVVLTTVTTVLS", "assay": "Antagonist activity at mouse OX1 receptor expressed in CHO cells assessed as inhibition of orexin A-induced Ca2+ accumulation after 1 hr by Fluo-4-AM staining-based FLIPR assay", "assay_type": "functional, cell-based"}, "[7]": {"test_system": "Brain", "assay": "Drug uptake in C57BL/6 mouse brain at 50 mg/kg after 1 hr by LC-MS/MS analysis", "assay_type": "ADME, organism-based", "parameters": "dose 50 mg/kg", "conditions": "in vivo", "summary_of_the_method": "(§2)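 Satellite PK group: oral gavage of 50 mg/kg suspended in 0.5% w/v methylcellulose in water, 10 mL/kg. Blood and brain taken after decapitation at 15 and 60 min post-dose, n = 3 mice per time point, stored at −20 °C. Brain homogenised in 2 mM KH₂PO₄; acetonitrile quench with internal standard; LC/MS/MS against six-level calibration curve. Mean ± SD reported.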"}, "[8]": {"test_system": "Mus musculus", "assay": "Effect on locomotion in C57BL/6 mouse assessed as reduction of motility at 50 mg/kg, po measured up to 4 hrs", "assay_type": "functional, organism-based", "parameters": "dose 50 mg/kg", "summary_of_the_method": "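Mice habituated, then dosed orally immediately before lights-off (15:00, start of active phase); vehicle 0.5% methylcellulose in water. Inactivity = any minute with no infrared beam breaks. Per-animal difference between inactivity 15:00–19:00 post-dose and the same 4 h during habituation 24 h earlier. n = 6; one-way ANOVA with Dunnett's test versus vehicle.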"}, "[9]": {"test_system": "Mus musculus", "assay": "Induction of sleep in C57BL/6 mouse assessed as increased rapid eye movement sleep proportion at 50 mg/kg, po measured during 1 hr by EEG/EMG analysis relative to vehicle-treated control", "assay_type": "functional, organism-based", "parameters": "dose 50 mg/kg", "summary_of_the_method": "as §1"}, "[10]": {"assay": "Drug uptake in C57BL/6 mouse blood at 50 mg/kg after 1 hr by LC-MS/MS analysis", "assay_type": "ADME, organism-based", "parameters": "dose 50 mg/kg", "conditions": "read-out: Drug uptake", "summary_of_the_method": "as §2"}}, "note": "Active and inactive are the calls of the source. The calls are words filed in the database; no cut-off is given here."}
{"smiles": "Cc1ccc(-n2nccn2)c(C(=O)N2CCN(c3nc4cc(Cl)ccc4o3)CC[C@H]2C)c1", "note": "[SUVOREXANT]", "values": [{"measurement": "Activity", "setting": "[1]", "value": "Active"}, {"measurement": "Fu", "setting": "[2]", "value": 0.65, "unit": "%"}, {"measurement": "Ki", "setting": "[3]", "value": 8.71, "unit": "nM"}, {"measurement": "Activity", "setting": "[4]", "value": "Active"}, {"measurement": "Activity", "setting": "[5]", "value": "Active"}, {"measurement": "Ki", "setting": "[6]", "value": 1.7, "unit": "nM"}, {"measurement": "Drug uptake", "setting": "[7]", "value": 10329, "unit": "pmol/g"}, {"measurement": "Activity", "setting": "[8]", "value": "Active"}, {"measurement": "Activity", "setting": "[9]", "value": "Active"}, {"measurement": "concentration at 1 h", "setting": "[10]", "value": 10.5, "unit": "µM"}]}
